Assay results reported in ChEMBL document CHEMBL2040828 (J Med Chem, 2012).
Calls of active or inactive are those of the source. The calls are words filed in the database; no cut-off is given here.

Assays:
[1] = system: Hepatitis C virus; experiment: Antiviral activity against HCV by cell based replicon assay; format: functional, organism-based, Hepacivirus hominis
[2] = Irreversible inhibition of hepatitis C virus NS5B polymerase; set-up: species or system Hepacivirus hominis
[3] = AUC in rat at 10 mg/kg, po; format: ADME, organism-based; set-up: dose 10 mg/kg, route oral; settings: plasma
Summary of the method: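 Single-dose pharmacokinetics: rats were dosed at 10 mg/kg, and monkeys and dogs at 3 mg/kg. Oral AUC, clearance, half-life and bioavailability were determined. All doses were given in 0.4% MC vehicle.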

[4] = system: Hepacivirus hominis; experiment: Binding affinity to hepatitis C virus NS5B polymerase assessed as covalent bonding with cysteine-366 residue by mass spectroscopy analysis

Structure (SMILES) | EC50 [1] [nM] | IC50 [2] [nM] | AUC [3] [µM·h] | Activity [4]
CCc1ccc2c(c1)c(-c1ccc[nH]c1=O)c(C(=O)NS(=O)(=O)C1CC1)n2Cc1cc(S(N)(=O)=O)c(Cl)cc1Cl | 1400 | 6 |  | 
Cc1ccc2c(c1)c(-c1ccc[nH]c1=O)c(C(=O)NS(=O)(=O)C1CC1)n2Cc1cc(S(C)(=O)=O)cc(C#N)c1F | 5 | 3 |  | 
Cc1cc2c(-c3ccc[nH]c3=O)c(C(=O)NS(=O)(=O)C3CC3)n(Cc3cc([N+](=O)[O-])ccc3F)c2cc1F | 4 | 7 | 0.35 | 
Cc1ccc2c(c1)c(-c1ccc[nH]c1=O)c(C(=O)NS(=O)(=O)C1CC1)n2Cc1c(F)c(F)cc(C(N)=O)c1F | 3300 | 14 |  | 
Nc1cc(Cn2c(C(=O)O)c(-c3ccc[nH]c3=O)c3cc(Cl)ccc32)ccn1 |  | 53 |  | 
O=C(NS(=O)(=O)C1CC1)c1c(-c2ccc[nH]c2=O)c2cc(F)ccc2n1Cc1cc([N+](=O)[O-])ccc1F | 6 | 5 |  | 
Cc1ccc2c(c1)c(-c1ccc[nH]c1=O)c(C(=O)NS(C)(=O)=O)n2Cc1cc([N+](=O)[O-])ccc1F | 1 | 6 | 0.19 | Active
Cc1ccc2c(c1)c(-c1ccc(C)[nH]c1=O)c(C(=O)NS(=O)(=O)C1CC1)n2Cc1cc([N+](=O)[O-])ccc1F | 9 | 12 |  | 
O=C(NS(=O)(=O)C1CC1)c1c(-c2ccc[nH]c2=O)c2ccccc2n1Cc1cc([N+](=O)[O-])ccc1F | 6 | 4 |  | 
Cc1ccc2c(c1)c(-c1ccc[nH]c1=O)c(C(=O)N[S+]([O-])C(C)C)n2Cc1cc([N+](=O)[O-])ccc1F (centres undefined) | 2 | 7 |  | 

More lines, in order of falling IC50 [2], values ahead:

EC50 [1] [nM] | IC50 [2] [nM] | AUC [3] [µM·h] | Activity [4] | Structure (SMILES)
900 | 46 |  |  | Cc1ccc2c(c1)c(-c1ccc[nH]c1=O)c(C(=O)NS(=O)(=O)C1CC1)n2Cc1cc(S(=O)(=O)C(F)(F)F)ccc1Cl
270 | 14 |  |  | Cc1ccc2c(c1)c(-c1ccc[nH]c1=O)c(C(=O)NS(=O)(=O)C1CC1)n2Cc1c(F)c(F)cc(S(C)(=O)=O)c1F
5 | 6 | 0.3 |  | O=C(NS(=O)(=O)C1CC1)c1c(-c2ccc[nH]c2=O)c2cc(Cl)ccc2n1Cc1cc([N+](=O)[O-])ccc1F
 | 6 |  |  | Cc1ccc2c(c1)c(-c1ccc[nH]c1=O)c(C(=O)NS(=O)(=O)C1CC1)n2Cc1cc(F)ccc1F
50 | 5 |  |  | Cc1ccc2c(c1)c(-c1ccc[nH]c1=O)c(C(=O)NS(=O)(=O)C1CC1)n2Cc1ccccc1F
3 | 3 |  |  | CCc1ccc2c(c1)c(-c1ccc[nH]c1=O)c(C(=O)NS(=O)(=O)C1CC1)n2Cc1cc(S(C)(=O)=O)c(C#N)cc1F
1 | 3 | 0.14 |  | Cc1ccc2c(c1)c(-c1ccc[nH]c1=O)c(C(=O)O)n2Cc1cc([N+](=O)[O-])ccc1F
60 | 2 |  |  | CCc1ccc2c(c1)c(-c1ccc[nH]c1=O)c(C(=O)NS(=O)(=O)C1CC1)n2Cc1cc(S(C)(=O)=O)c(Cl)cc1F
